Assay results published in ChEMBL document CHEMBL1124570, “2-[[(4-Amino-2-pyridyl)methyl]sulfinyl]benzimidazole H+/K+-ATPase inhibitors. The relationship between pyridine basicity, stability, and activity” (J Med Chem, 1989).
Converted amounts (≈) assume the structure as drawn.

Columns and labels:
[1] = tested on: Rattus norvegicus; test: Inhibition of histamine-stimulated gastric acid secretion in lumen perfused anesthetized rat after intraduodenal administration; type: functional; details: Stomach
Method in brief: (§1)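 Anaesthetized rat with stomach lumen perfusion. Effluent H⁺ activity is monitored continuously with a microflow glass electrode. Secretion is driven by i.v. histamine infusion at 0.25 μmol/(kg·min). Inhibitor is given i.v. or i.d. once a submaximal plateau is reached. % inhibition compares peak inhibition with the pre-dose plateau. ED50 uses three dose levels, three animals per dose.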

[2] = Half-life at pH 7.4; type: ADME; details: buffer
Method in brief: (§2)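 Stability at ambient temperature (20 °C) in acetonitrile/phosphate buffer (1:3) adjusted to the stated pH. Initial compound concentration is 1 × 10⁻³ to 3 × 10⁻⁴ M. Loss is followed by reverse-phase C18 HPLC with UV detection at 280 nm. t1/2 comes from linear regression of ln(concentration) vs time (h).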

[3] = Dissociation constant at 37 degree Centigrade; type: physicochemical
[4] = Solubility in water at pH 10
[5] = Partition coefficient at 37 degree Celsius at pH 7.4; type: physicochemical; details: octanol/water
[6] = tested on: Canis familiaris; test: Percent inhibition of histamine-stimulated gastric acid secretion in Heidenhain pouch dog after intraduodenal administration of compound (2 umol/kg); type: functional, Canis lupus familiaris, Stomach
Method in brief: (§3)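 Heidenhain pouch dog with i.v. histamine at 0.5 μmol/(kg·h). Juice is collected every 15 min and acid output is found by titration to pH 7.4. Compound is given intraduodenally via a chronic duodenal cannula at submaximal plateau. Value is peak inhibition or mean plateau inhibition over 1 to 2½ h, mean of n = 4 dogs ± SEM.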

[7] = Half-life at pH 1.0; type: ADME; details: buffer; method in brief: as §2
[8] = tested on: Canis familiaris; test: Inhibition of histamine-stimulated gastric acid secretion in conscious Heidenhain pouch dog after intravenous administration; type: functional; details: Canis lupus familiaris, Stomach
Method in brief: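 Conscious dog with a Heidenhain pouch made 1-3 years earlier. Acid secretion is stimulated by i.v. histamine at 0.5 μmol/(kg·h). Juice is collected by gravity every 15 min and titrated to pH 7.4 with 0.1 N NaOH. Inhibitor is given i.v. at submaximal plateau. % inhibition compares the peak-inhibition sample with the pre-dose sample. ED50 uses three doses × three dogs, with 95% confidence limits (n = 9).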

[9] = tested on: Rattus norvegicus; test: Inhibition of histamine-stimulated gastric acid secretion in lumen perfused anesthetized rat after intravenous administration; type: functional; details: Stomach; method in brief: as §1
[10] = Partition coefficient at 37 degrees Celsius at pH 7.4; type: physicochemical; details: octanol/water
[11] = tested on: Canis familiaris; test: Percent inhibition of histamine-stimulated gastric acid secretion in Heidenhain pouch dog after intraduodenal administration of compound (1 umol/kg); type: functional, Canis lupus familiaris, Stomach; method in brief: as §3
[12] = Dissociation constant at 37 degrees Centigrade; type: physicochemical
[13] = tested on: Rattus norvegicus; test: Inhibition of histamine-stimulated gastric acid secretion in lumen perfused anesthetized rat after intravenous administration of 1 umol/kg; type: functional; details: Stomach; method in brief: as §1
[14] = tested on: Rattus norvegicus; test: Inhibition of histamine-stimulated gastric acid secretion in lumen perfused anesthetized rat after intravenous administration; Poor solubility; type: functional, organism-based; details: Stomach; method in brief: as §1
[15] = tested on: Rattus norvegicus; test: Inhibition of histamine-stimulated gastric acid secretion in lumen perfused anesthetized rat after intravenous administration of 1 umol/kg.; type: functional; details: Stomach; method in brief: as §1

Row | Structure (SMILES) | half-life [2] [days] | pKa [3] | ED50 [1] [µmol/kg] | ED50 [8] [µmol/kg] | also measured
1 | COc1ccc2[nH]c([S+]([O-])Cc3ncc(C)c(N4CCOCC4)c3Cl)nc2c1 (stereo not given) | > 125 | 5.32 |  |  | 
2 | COc1ccc2[nH]c([S+]([O-])Cc3nccc(N4CCOCC4)c3Cl)nc2c1 (stereo not given) | 54 | 5.28 | 1.14 | 1.01 | solubility [4]: 15 mg/mL (≈ 36.9 mM); logD [5]: 1.81; Inhibition [6]: 48%; half-life [7]: 1 min
3 | COc1ccc2[nH]c([S+]([O-])Cc3cc(N(C)C)c(Br)cn3)nc2c1 (stereo not given) | 4.21 | 5.8 | 1.75 |  | ED50 [9]: 0.26 µmol/kg
4 | COc1ccc2[nH]c([S+]([O-])Cc3nccc(N(C)C)c3Cl)nc2c1 (stereo not given) | 0.708 |  | 0.38 | 0.26 | ED50 [9]: 0.44 µmol/kg
5 | COc1ccc2[nH]c([S+]([O-])Cc3ncc(C)c(OC)c3C)nc2c1 (stereo not given) [OMEPRAZOLE] | 19 |  |  | 0.2 | logD [10]: 2.18; Inhibition [11]: 53%; half-life [7]: 2 min; pKa [12]: 6.29
6 | COc1ccc2[nH]c([S+]([O-])Cc3cc(N4CCOCC4)c(Br)cn3)nc2c1 (stereo not given) |  |  |  |  | inhibition in vivo at 1 µmol/kg [13]: 14%
7 | COc1ccc2[nH]c([S+]([O-])Cc3nccc(N4CCOCC4)c3F)nc2c1 (stereo not given) | 6 | 5.89 | 3.2 |  | 
8 | COc1ccc2[nH]c([S+]([O-])Cc3nccc(N(C)C)c3F)nc2c1 (stereo not given) | 0.458 | 7.12 |  |  | 
9 | COc1ccc2[nH]c([S+]([O-])Cc3ncc(C)c(N(C)C)c3Cl)nc2c1 (stereo not given) | 18 | 5.92 | 1.48 |  | Inhibition [11]: 67%; half-life [7]: 1 min; ED50 [9]: 0.34 µmol/kg
10 | COc1ccc2[nH]c([S+]([O-])Cc3cc(N(C)C)c(F)cn3)nc2c1 (stereo not given) | 1.08 | 6.96 |  |  | inhibition in vivo at 1 µmol/kg [15]: 37%
11 | COc1ccc2[nH]c([S+]([O-])Cc3cc(N(C)C)c(Cl)cn3)nc2c1 (stereo not given) | 4 |  |  | 0.77 | ED50 [9]: 1.32 µmol/kg

More lines, main results first:

Row | half-life [2] [days] | pKa [3] | Structure (SMILES) | ED50 [1] [µmol/kg] | ED50 [8] [µmol/kg] | also measured
12 | 18.5 |  | COc1ccc2[nH]c([S+]([O-])Cc3ncc(C)c(N4CCCCC4)c3Cl)nc2c1 (stereo not given) | 2.51 |  | 
13 | 1.5 | 7.58 | COc1ccc2[nH]c([S+]([O-])Cc3nccc(N4CCCC4)c3Cl)nc2c1 (stereo not given) |  |  | ED50 [14]: Poor solubility
14 | 36 | 5.4 | COc1ccc2[nH]c([S+]([O-])Cc3cc(N4CCCCC4)c(Br)cn3)nc2c1 (stereo not given) | 1.05 | 2.94 | 
15 | 17.4 | 5.72 | COc1ccc2[nH]c([S+]([O-])Cc3cc(N4CCOCC4)c(F)cn3)nc2c1 (stereo not given) | 0.65 | 5.07 | 
16 | 2.5 |  | COc1ccc2[nH]c([S+]([O-])Cc3ncc(C)c(N4CCCC4)c3Cl)nc2c1 (stereo not given) |  | 0.57 | 
17 | 12.5 |  | COc1ccc2[nH]c([S+]([O-])Cc3nccc(N4CCCCC4)c3Br)nc2c1 (stereo not given) |  |  | ED50 [9]: 0.85 µmol/kg
18 | 7.29 | 5.95 | COc1ccc2[nH]c([S+]([O-])Cc3nccc(N4CCCCC4)c3Cl)nc2c1 (stereo not given) | 7.72 | 1.16 | 
19 | 2.04 | 6.92 | COc1ccc2[nH]c([S+]([O-])Cc3cc(N4CCCC4)c(Br)cn3)nc2c1 (stereo not given) |  |  | 
